Compound activity deposited in PubChem by several laboratories.
JMJD2C inh: inhibitors of GASC-1 histone demethylase, primary screen, biochemical, fluorescence, DELFIA europium; Lysine-specific demethylase 4C (Homo sapiens), Q9H3R0; GST-JMJD2C(1-420) H3K9me3 demethylation; inhibition, % at 2.35 µM; hit rate 0.069% among 330,000; AID 2099, 2009;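 active = more than half of a compound's replicate wells show inhibition beyond 50%, single wells judged on their own value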;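 also: signal counts dimethyl H3K9 product captured on neutravidin plate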
Target sequence (Q9H3R0 1-420 limits assumed): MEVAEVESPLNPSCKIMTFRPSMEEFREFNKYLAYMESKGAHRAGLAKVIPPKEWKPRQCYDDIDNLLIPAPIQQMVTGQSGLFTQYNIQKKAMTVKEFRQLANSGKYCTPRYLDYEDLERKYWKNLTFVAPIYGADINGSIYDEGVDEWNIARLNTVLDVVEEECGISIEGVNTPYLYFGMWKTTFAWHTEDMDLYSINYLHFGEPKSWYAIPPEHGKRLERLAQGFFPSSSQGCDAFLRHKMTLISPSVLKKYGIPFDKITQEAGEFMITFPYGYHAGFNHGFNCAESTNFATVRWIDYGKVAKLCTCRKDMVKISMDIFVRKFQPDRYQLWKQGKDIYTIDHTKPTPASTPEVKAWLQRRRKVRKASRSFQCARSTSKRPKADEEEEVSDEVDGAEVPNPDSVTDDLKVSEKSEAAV
T cell HTS: modulators of CD8 T cell-vesicle binding, primary screen, mouse 2C CD8+ T cells, flow cytometry; hit rate 0.068% among 330,000; 2C CD8+ T cell-vesicle binding; hits give low values; AID 2052, 2009; response (vesicle binding), % at 7 µM;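 active = response, share of CD8 T cells binding vesicles, and their 90th percentile fluorescence all below set limits, cut at about 80% in these data, passing the limit was not always enough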;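 also: values below 100% mean blocked vesicle binding to the CD8+ T cells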
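Assay system – 2C mouse CD8+ T cells · Also added – QL9-loaded Drosophila micro-vesicles · Timing – Cell–vesicle co-incubation 1.5 h at 37 °C, staining 20 min on ice · Signal – flow cytometry of vesicle-bound cells · Measure – percent CD8+ FL2 mean versus row control · Controls – Peptide-free naked vesicles (low) and QL9 vesicles with 0.7% DMSO vehicle (high)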
HDAC3 inhib: HDAC3 deacetylase inhibitors, primary screen, biochemical, fluorescence, cell-free homogeneous. Histone deacetylase 3 (Homo sapiens), O15379. recombinant HDAC3, fluorogenic peptide/trypsin coupled. inhibition, % at 8.3 µM. hit rate 0.15% among 320,000. AID 2718, 2010; in the data active = inhibition above about 26%, passing the limit was not always enough
LANA-H2A inh: blockers of LANA interaction with H2A/H2B – biochemical, FP readout, HTS, primary screen; inhibition, % (test concentration not listed); cell-free LANA-H2A/H2B peptide, fluorescence polarization; AID 2629, 2010; Protein LANA1 (Human herpesvirus 8 type P (isolate GK18)), Q9QR71; hit rate 0.6% among 320,000; in the data active = inhibition mostly above about 10%, no sharp cut-off; inactive = mostly below about 6.7%
Arr AP2 block: inhibitors of beta-arrestin/AP2 binding, primary screen, biochemical, GPCR trafficking, flow cytometry; hit rate 0.31% among 340,000; FITC-arrestin peptide / GST-AP2 beads; AP2 beta2 appendage carries R879A mutation; inhibition, % at 10 µM;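 active = inhibition above a set limit, near 3 SD of compounds lacking own fluorescence, cut at about 54% in these data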
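Material – AP2 appendage R879A on GSH beads · Buffer or medium – PBS with 0.05% Tween 20 and 0.1% BSA · Probe or stimulus – fluorescein-tagged arrestin peptide at 50 nM final · Incubation – compound with beads 12 min RT, then probe 1 h RT · Detection – high-throughput flow cytometry of beads, ex 488, em 535 nm · Evaluation – percent response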
DSG3 Ab inh: inhibitors of pemphigus antibody binding to DSG3, primary screen, biochemical, bead-based, flow cytometry, scFv-GFP; DSG3-coupled beads, scFv-anti-DSG3-GFP binding; hits give low values; hit rate 0.48% among 310,000; Desmoglein-3 (Homo sapiens), P32926; binding (percent of control), % at 10 µM;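 active = binding more than 3 SD below its plate's average and above zero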;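 also: hits lower antibody fragment binding to DSG3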
Arr AP2 CP1: inhibitors of arrestin peptide binding to AP2, confirmation, biochemical, cherry pick 1, flow cytometry beads. inhibition, % at 10 µM. hit rate 2% among 1,300. AID 504908, 2011. GST-AP2 beads, FITC arrestin peptide binding; GST-fused beta2-adaptin appendage, R879A mutant. shares compounds with Arr AP2 block;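 active = inhibition above a set limit, roughly 3 SD of non-fluorescent compound noise, cut at about 38% in these data; inactive = inhibition at or below that limit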;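 also: loss of bead fluorescence from 50 nM FITC arrestin peptide bound to appendage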
GST-FITC bead: GST-fluorescein capture on glutathione beads, confirmation, artefact control for arrestin-AP2 inhibitor project, biochemical, cherry pick 1, flow cytometry; shares compounds with Arr AP2 block; GST-fluorescein binding to GSH beads, fluorescence, counter-screen; inhibition, % at 10 µM; hit rate 2% among 1,300;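 active = inhibition above 50%, about 3 SD of the inhibition seen with non-fluorescent compounds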;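 also: fluorescein maleimide labelled GST captured on 4 micron glutathione beads; higher means more loss of bead fluorescence from quenching or blocked binding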
Of the large screens only hits and unclear results are named; the others gave an inactive call (follow-up assays come after a bar, where shown). Only some compounds are listed: those with a hit (about 1.6% of all), similar ones and a draw of the others.

CC[C@@H]1C=CC=CC[C@H](C)[C@@H](O)[C@@H](C)C(=O)[C@H](C)[C@@H](O)[C@H](C)C(=O)[C@H](C)[C@@H](O)[C@H](C)C=CC(=O)O[C@H]2[C@@H](C)[C@@H](CC1)O[C@@]1(CC[C@@H](C)[C@@H](C[C@H](C)O)O1)[C@@H]2C	HDAC3 inhib 50 (no result: Arr AP2 block, DSG3 Ab inh)
CN(C)c1ccc(C=C2C(=O)NC(=O)NC2=O)cc1[N+](=O)[O-]	none
O=c1c(C=NCc2cccs2)c(O)n(C2CCCCC2)c(=O)n1C1CCCCC1	none
CCOC(=O)C1(CCc2ccccc2)CCN(Cc2ccc3c(c2)OCCO3)CC1	none
OC(c1ccc(F)cc1)C(c1ccccc1)N1CCOCC1 (configuration not stated)	DSG3 Ab inh 23
O=C(CCC(=O)N1C[C@H]2C[C@@H](C1)c1cccc(=O)n1C2)NCc1ccccc1	none
[N-]=[N+]=NC1C[C@H](n2ccc(=O)[nH]c2=O)O[C@@H]1CO (some centres not stated)	none
COc1ccc2[nH]c(C)c(CCNCc3cc(OC)c4c(c3)OCO4)c2c1	none
CN(C)c1ccc(C=C2C(=O)NC(=S)NC2=O)cc1[N+](=O)[O-]	Arr AP2 block 64 (no result: JMJD2C inh) | Arr AP2 CP1 inactive | GST-FITC bead inactive
CCOC(=O)C1(CCOc2ccccc2)CCN(Cc2ccc(C)s2)CC1	Arr AP2 block 57 | Arr AP2 CP1 inactive | GST-FITC bead inactive
O=C1NC(=O)N(Cc2ccc(F)cc2)C(=O)/C1=C\C=C\c1ccco1	JMJD2C inh 69
c1ccc2c(c1)cc1ccc3cccc4ccc2c1c34	Arr AP2 block 57 (no result: JMJD2C inh, T cell HTS, HDAC3 inhib, LANA-H2A inh) | Arr AP2 CP1 inactive | GST-FITC bead inactive
CC1=C(O)C(=O)C=C2C1=CC=C1C2(C)CCC2(C)C3CC(C)(C(=O)O)CCC3(C)CCC12C (configuration not stated)	none (no result: JMJD2C inh, T cell HTS, HDAC3 inhib, LANA-H2A inh)
COc1ccccc1-n1c(CNCC2CCCO2)nc2ccccc2c1=O (configuration not stated)	Arr AP2 block 60 | Arr AP2 CP1 inactive | GST-FITC bead inactive
N=C(N)c1c(O)n(C2CCCCC2)c(=O)n(C2CCCCC2)c1=O	HDAC3 inhib 28
